Test results published in PubChem BioAssay AID617 (SRMLSC, 2007).

The compounds below were run on E. coli BW25113 ΔtolC growth inhibition, OD615 (assay: growth inhibitors of E. coli tolC mutant, dose response, strain BW25113 ΔtolC::kan (AID 617)).
Method in brief: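 system = E. coli BW25113 tolC deletion strain (ΔtolC::kan), whole bacterial cells | technique = optical density (absorbance) at 615 nm | dosing = compounds in serially diluted dose-response series | times = bacterial growth with compound for 20 h, 37 °C | evaluation = growth-inhibition IC50 from four-parameter logistic curve, bounds set to 0% and 100%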

Row | SMILES | IC50 [µM]
1 | Oc1c(CN2CCc3ccccc3C2)cc(Cl)c2cccnc12 | 8.71
2 | CCOC(=O)c1cnc(-n2cc(C)cn2)nc1Nc1ccccc1OCC | 16
3 | CCOC(=O)Cc1c(C)nc2c(-c3ccc(Cl)cc3)c[nH]n2c1=O | 2.11
4 | CCOC(=O)Cc1nnc2c(Nc3ccc(Cl)cc3)nc3nonc3n12 | 3.75
5 | Cc1sc(NC(=O)c2ccco2)c(CN2CCN(c3ccccn3)CC2)c1C | 9.55
6 | O=S(=O)(c1ccccc1)N1CCN(Cc2ccccc2C(F)(F)F)CC1 | 16.8
7 | CSCSC1=C(C#N)C(c2ccc(Cl)cc2)C(C(C)=O)=C(C)N1 (stereo not drawn) | 9.12
8 | COc1ccc2[nH]c(=O)c(CN(C(=O)NC3CCCCC3)C3CCCCC3)cc2c1 | 19.4
9 | COc1ccc2nc3c(cc2c1)c(NC(=O)c1cccs1)nn3CC(C)C | 9.28
10 | CCOC(=O)c1sc(NC(=O)CSc2n[nH]c(-c3ccccc3)n2)c(C#N)c1C | 1.69
11 | O=C(CS(=O)(=O)c1ccccc1)Nc1nc(-c2ccccc2)cs1 | 8.07
12 | O=C(Nc1nnc(-c2ccc(F)cc2)o1)c1ccco1 | 16.3
13 | CCCc1cc(-c2[nH]ncc2-c2ccc3c(c2)OCCCO3)c(O)cc1O | 5.48
14 | CCC(C(=O)N1CCN(c2cccc(Cl)c2)CC1)c1ccccc1 (stereo not drawn) | 14.2
15 | CN(Cc1ccccc1)c1ncnc2c1cnn2-c1ccccc1 | 12.7
16 | [O-][N+]1=c2ccc(Nc3ccccc3)cc2=NC12CCCCC2 | 15.3
17 | CC(C)(C)c1ccc(OCC(=O)NCc2ccco2)c(Br)c1 | 14.6
18 | Cc1csc(SCC(=O)Nc2nc(-c3ccccc3)cs2)n1 | 14.1
19 | CCCn1nnnc1NC(=O)CSc1ccc(Cl)cc1 | 4.21
20 | O=C(NCCCc1ccccc1)c1ccccc1O | 9.34
21 | N#Cc1nc(COc2ccccc2)oc1N1CCN(Cc2ccccc2)CC1 | 14.3

Row | SMILES | IC50 [µM]
22 | Cc1nc2nc(-c3ccco3)[nH]n2c(=O)c1Cc1ccccc1 | 5.98
23 | COc1cc2c(C#N)c(N3CCc4ccccc4C3)nc(N)c2c(N)n1 | 23.5
24 | O=C(COn1nnc2ccc(C(F)(F)F)cc21)Nc1nnc(-c2ccccc2)o1 | 0.64
25 | Cc1ccc2c(CC(=O)OCc3nc(N)nc(Nc4ccccc4C)n3)coc2c1 | 10
26 | CCSc1nnc(NC(=O)c2ccccn2)s1 | 4.66
27 | CCCCOc1ccc(NC2=NC3(CCCCC3)N=C(N)N2)cc1 | 2.64
28 | CCCCCn1c(N2CCC(Cc3ccccc3)CC2)nc2c1c(=O)[nH]c(=O)n2C | 6.18
29 | O=C(Oc1ccc2ccccc2c1Cl)N1CCCC1 | 23.2
30 | O=C(c1ccco1)N1CCN(c2c(-c3ccccc3)c3cc(Cl)ccc3[nH]c2=O)CC1 | 24
31 | CC1=CCC(COC(=O)Nc2ccccc2)CC1 (stereo not drawn) | 26.8
32 | O=C(CCn1c(=O)oc2ccccc21)N1CCN(C(c2ccccc2)c2ccccc2)CC1 | 29
33 | CCCOC(=O)c1ccc(Oc2c(-c3ccc(O)cc3O)n[nH]c2C)cc1 | 3.26
34 | COc1ccc(NC(=O)c2ccc(Cl)c(S(=O)(=O)N3CCc4ccccc4C3)c2)cn1 | 8.1
35 | Cc1onc(-c2ccccc2)c1C(=O)Nc1nnc(COc2ccc(Cl)cc2)s1 | 2.99
36 | COC(=O)c1ccsc1NC(=O)CN1CCN(c2ccc(F)cc2)CC1 | 18.5
37 | CCCc1ccc(Oc2cn[nH]c2-c2ccc(O)c(C)c2O)cc1 | 1.84
38 | CCN(C(=O)c1cc2cc3ccc(C)cc3nc2o1)c1ccc(OC)cc1 | 19
39 | CCc1c(C)nc2cc(-c3cc(OC)cc(OC)c3)nn2c1N1CCCC1 | 25.5
40 | CN(c1ccccc1)c1nc(N2CCCC2)nc(-n2ccnc2)n1 | 4.03
41 | COC(=O)c1[nH]c2cccc(OC)c2c1NC(=O)CN1CC2(C)CC1CC(C)(C)C2 (stereo not drawn) | 38.8
42 | CCCOc1nc2c(c(=O)n(C)c(=O)n2C)n1Cc1cccc2ccccc12 | 28.2

Row | SMILES | IC50 [µM]
43 | Nc1nncn1C(=O)CCCN1C(=O)c2ccccc2C1=O | 12.7
44 | CC1CN(S(=O)(=O)c2ccc(C(=O)Nc3nnc(-c4ccc5c(c4)CCCC5)o3)cc2)CC(C)O1 (stereo not drawn) | 0.77
45 | Cc1ccc(C2(c3ccc(C)cc3)NC(=O)N(Cc3c(C)noc3C)C2=O)cc1 | 6.45
46 | Clc1ccc(C(c2nnnn2C2CCCCC2)N(Cc2cccnc2)Cc2ccco2)cc1 (stereo not drawn) | 14.8
47 | COc1ccc(C(C)(C)C)cc1NC(=O)Nc1ccc2c(c1)OCO2 | 5.28
48 | c1ccc(-c2nc(CSc3nnc(-c4cccs4)o3)cs2)cc1 | 10.1
49 | Cc1ccc(-n2c(C)cc(C3N=C(N)Nc4nc5ccccc5n43)c2C)c(C)c1 (stereo not drawn) | 6.62
50 | Cn1c(=O)n(CCCOc2ccc(Br)cc2)c2ccccc21 | 13.8
51 | Cc1ccc(C)c(SCC(=O)Nc2nnc(-c3ccccc3)o2)c1 | 4.69
52 | Cc1nn(Cc2ccc(Cl)cc2)c(C)c1NC(=O)c1noc2c1CCCCC2 | 13.4
53 | Cc1cccc(C(C)(C)C)c1OCCn1ccnc1 | 11.8
54 | CCc1nc2sc3ccccc3c(=O)c2c(=O)n1Cc1ccco1 | 17.1
55 | CC1CC(C)CN(C(=O)CSc2nnc(-c3ccc(Cl)s3)o2)C1 (stereo not drawn) | 17.4
56 | O=C(Nc1nc2n(n1)C(c1ccc(Cl)cc1)CC(c1ccc(Cl)cc1)N2)c1ccco1 (stereo not drawn) | 4.7
57 | Cc1ccccc1Cn1nc(C)c(NC(=O)c2noc3c2CC(C(C)(C)C)CC3)c1C (stereo not drawn) | 9.29
58 | CCOC(=O)C1CCCN(c2ncnc3c2cnn3-c2ccc(Cl)cc2)C1 (stereo not drawn) | 9.92
59 | c1ccc(CSc2nnc(-c3ccco3)n2Cc2ccccc2)cc1 | 13.8
60 | Cc1cccc(Cn2c(=O)c3c(nc4n3CCCN4Cc3ccccc3)n(C)c2=O)c1 | 20
61 | Fc1ccc(-n2c(Cc3ccccc3)nnc2SCc2nc(-c3cccs3)no2)cc1 | 19.1
62 | CCOC(=O)c1c(NC(=O)C(F)(OC)C(F)(F)F)sc(C(=O)N2CCCCC2)c1C (stereo not drawn) | 24.6
63 | CCCCn1c(=O)n(Cc2cccc(F)c2)c(=O)c2c1ncn2Cc1ccco1 | 14.8

Row | SMILES | IC50 [µM]
64 | CC1CCN(c2oc(-c3ccccc3F)nc2C#N)CC1 | 19.2
65 | CCC(=O)N1CCN(c2cc3c(cc2F)c(=O)c(C(=O)O)cn3CC)CC1 | < 0.2
66 | c1ccc(-c2nc(NCc3ccco3)c3ccccc3n2)nc1 | 5.54
67 | CCOC(=O)Cc1csc(NC(=O)c2ccc(S(=O)(=O)N3CCCCC3)cc2)n1 | 91.3
68 | CCOC(=O)c1c(CN2CCOCC2)n(-c2ccccc2)c2ccc(O)cc12 | 18.3
69 | COc1ccc2c(c1)sc1nc(-c3ccccc3)cn12 | 12.2
70 | Cc1ccc(C)c(N2CCN(C(=O)c3ccc(NS(=O)(=O)c4c(C)noc4C)cc3)CC2)c1 | 13.6
71 | CC(C)(C)n1nnnc1C(c1cccs1)N1CCCc2ccccc21 (stereo not drawn) | 13.6
72 | O=C(NCc1ccco1)c1cc2sccc2n1Cc1ccccc1 | 14.4
73 | O=C(COc1cccc2ccccc12)N1CCN(c2ccccc2)CC1 | 22.6
74 | O=C1c2ccccc2C(=O)N1CCC(c1ccc(F)cc1)c1ccco1 (stereo not drawn) | 13.4
75 | O=S(=O)(Nc1cccc2cccnc12)c1ccc(S(=O)(=O)N2CCCC2)cc1 | 15.3
76 | O=C(Nc1cccc(Cl)c1)N(CCN1CCOCC1)Cc1cccc(Cl)c1 | 6.44
77 | CCN(CCCNC(=O)CCc1nc(-c2ccc(C)cc2)no1)c1cccc(C)c1 | 68.8
78 | O=c1n(Cc2ccccc2)c2cc(Cl)cnc2n1Cc1ccccc1 | 10.2
79 | CCn1c(SCC(=O)Nc2nc(-c3ccc(C)cc3)cs2)nnc1-c1ccccc1O | 4.11
80 | O=C(CCC1CCCC1)c1c(O)c2ccccc2oc1=O | 0.96
81 | CCCCOc1ccccc1Cn1c(=O)oc2ccc(C)cc21 | 16.4
82 | Clc1ccc2[nH]c3c(c2c1)CCc1cn[nH]c1-3 | 6.49
83 | COc1ccc2nc(NC(=O)C3COc4ccccc4O3)sc2c1 (stereo not drawn) | 14.5
